Laboratory results published in ChEMBL document CHEMBL4627381, “Licochalcone A Selectively Resensitizes ABCG2-Overexpressing Multidrug-Resistant Cancer Cells to Chemotherapeutic Drugs” (J Nat Prod, 2020).

Columns and labels:
[1] = target: ATP-dependent translocase ABCB1 (Homo sapiens, UniProt P08183); experiment: Reversal of human ABCB1-mediated multidrug resistance in HEK293/MDR19 cells assessed as fold change in colchicine IC50 at 1 uM after 72 hrs by CCK8 relative to colchicine IC50; type: cell-based
In short: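 Cells were seeded at 5000/well for 24 h, then given colchicine, etoposide, mitoxantrone or topotecan ± non-toxic modulator (0.5–3.0 μM) for 72 h, with DMSO up to 0.5%. IC50 came from fitted curves (mean ± SD, three experiments). Fold-reversal = IC50 without modulator ÷ IC50 with modulator.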

HEK293 = experiment: Effect on Colchicine-induced cytotoxicity against HEK293 cells assessed as fold change in colchicine IC50 at 1 uM after 72 hrs by CCK8 assay relative to colchicine IC50; type: cell-based; conditions: human, hek293, 72 h
In short: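 Reversal assay in parental pcDNA-HEK293 and transfected HEK293 lines (ABCB1 for colchicine, ABCC1 for etoposide, ABCG2 for mitoxantrone/topotecan). Substrate drug series was given with or without nontoxic modulator (0.5, 1.0, 2.0 or 3.0 μM) for 72 h, with a CCK-8 read-out. Fold-reversal is substrate IC50 without modulator divided by IC50 with modulator. Three independent experiments.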

S1 [2] = experiment: Induction of apoptosis in human S1 cells assessed as viable cells at 5 uM incubated for 48 hrs by annexin V/propidium iodide staining based flow cytometry (reference value: 94.1%); type: functional; conditions: S1, 48 h, read-out: Activity
S1 [3] = experiment: Induction of apoptosis in human S1 cells assessed as late apoptotic cells at 5 uM incubated for 48 hrs by annexin V/propidium iodide staining based flow cytometry (reference value: 3.6%); type: functional
In short: (§1)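 S1 cells were exposed for 48 h to DMSO, 10 μM compound, 5 μM topotecan, or 5 μM topotecan plus 10 μM compound. They were then stained with 1.25 μg/mL annexin V–FITC and 0.1 mg/mL PI for 15 min at room temperature. 10000 cells per sample were analysed by flow cytometry; three independent experiments.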

S1 [4] = experiment: Induction of apoptosis in human S1 cells assessed as necrotic cells at 5 uM incubated for 48 hrs by annexin V/propidium iodide staining based flow cytometry (reference value: 0.2%); type: functional
S1 [5] = experiment: Induction of apoptosis in human S1 cells assessed as early apoptotic cells at 5 uM incubated for 48 hrs by annexin V/propidium iodide staining based flow cytometry (reference value: 2%); type: functional; in short: as §1

ATP-dependent translocase ABCB1, sequence (P08183 whole entry): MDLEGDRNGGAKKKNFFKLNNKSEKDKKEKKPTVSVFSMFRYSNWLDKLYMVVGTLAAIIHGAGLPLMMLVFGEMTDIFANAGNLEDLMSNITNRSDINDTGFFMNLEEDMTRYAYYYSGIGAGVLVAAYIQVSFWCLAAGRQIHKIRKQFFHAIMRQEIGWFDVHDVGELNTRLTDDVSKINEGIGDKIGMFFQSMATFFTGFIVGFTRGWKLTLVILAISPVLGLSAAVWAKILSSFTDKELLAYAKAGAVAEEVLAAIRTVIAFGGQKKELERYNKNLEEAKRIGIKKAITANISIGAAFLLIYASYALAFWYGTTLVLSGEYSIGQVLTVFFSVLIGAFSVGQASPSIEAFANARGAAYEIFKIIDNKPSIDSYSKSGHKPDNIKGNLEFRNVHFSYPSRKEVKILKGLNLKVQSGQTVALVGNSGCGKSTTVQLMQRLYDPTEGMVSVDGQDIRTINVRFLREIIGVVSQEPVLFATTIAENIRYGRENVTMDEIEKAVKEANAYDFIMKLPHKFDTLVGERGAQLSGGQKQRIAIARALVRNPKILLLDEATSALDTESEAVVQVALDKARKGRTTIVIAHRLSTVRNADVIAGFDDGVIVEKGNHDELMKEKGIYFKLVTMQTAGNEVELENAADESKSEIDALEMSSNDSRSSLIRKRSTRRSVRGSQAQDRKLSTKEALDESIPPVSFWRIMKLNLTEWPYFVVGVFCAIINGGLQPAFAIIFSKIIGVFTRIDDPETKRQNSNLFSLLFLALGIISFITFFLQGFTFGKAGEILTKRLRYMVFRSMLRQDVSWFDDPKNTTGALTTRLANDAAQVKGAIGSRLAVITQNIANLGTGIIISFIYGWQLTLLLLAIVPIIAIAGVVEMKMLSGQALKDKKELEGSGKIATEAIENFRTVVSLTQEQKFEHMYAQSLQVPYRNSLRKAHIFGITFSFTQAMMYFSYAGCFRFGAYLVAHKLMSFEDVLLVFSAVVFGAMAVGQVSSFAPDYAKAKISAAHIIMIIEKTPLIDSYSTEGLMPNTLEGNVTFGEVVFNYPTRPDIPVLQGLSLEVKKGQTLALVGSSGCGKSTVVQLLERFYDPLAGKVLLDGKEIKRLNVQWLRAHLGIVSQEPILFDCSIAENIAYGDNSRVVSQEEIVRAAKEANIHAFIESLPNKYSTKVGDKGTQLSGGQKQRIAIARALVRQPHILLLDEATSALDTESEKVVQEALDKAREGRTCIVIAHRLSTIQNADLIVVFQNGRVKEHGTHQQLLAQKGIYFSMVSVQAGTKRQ

| fold change (FC) [1] | Compound | fold change (FC) (HEK293) | viability at 5 µM (S1 [2]) | Activity (S1 [3]) | Activity (S1 [4]) | Activity (S1 [5]) |
| --- | --- | --- | --- | --- | --- | --- |
| 12.5 | COc1cc2c(cc1OC)CN(CCc1ccc(NC(=O)c3cc(OC)c(OC)cc3NC(=O)c3cnc4ccccc4c3)cc1)CC2 | 1.1 | – | – | – | – |
| – | CC[C@@]1(O)C(=O)OCc2c1cc1n(c2=O)Cc2cc3c(CN(C)C)c(O)ccc3nc2-1 [TOPOTECAN] | – | 42.7% | 22.7% | 3.5% | 31.2% |
